Source: ChEMBL document CHEMBL3259662 (ACS Med Chem Lett, 2014)
Converted amounts (≈) assume the structure as drawn. The source made the active and inactive calls. The rule behind the calls is not given here.

How the values were obtained:
Staphylococcus aureus [1] = assay: Antibacterial activity against methicillin-resistant Staphylococcus aureus ATCC 33591 after 16 to 20 hrs by CLSI method; format: functional, organism-based
Staphylococcus aureus [2] = assay: Antibacterial activity against Staphylococcus aureus ATCC 29213 by CLSI method; format: functional, organism-based
Aspergillus fumigatus = assay: Antifungal activity against Aspergillus fumigatus by CLSI method; format: functional, organism-based
[3] = Selectivity index, ratio of cytotoxicity for human BT549 cells to IC50 for Cryptococcus neoformans ATCC 90113; format: toxicity, cell-based, BT-549; details: read-out: Selectivity Index
Candida albicans = assay: Antifungal activity against Candida albicans by CLSI method; format: functional, organism-based
Escherichia coli = assay: Antibacterial activity against Escherichia coli ATCC 35218 after 16 to 20 hrs by CLSI method; format: functional, organism-based
[4] = Selectivity index, ratio of cytotoxicity for human SKOV3 cells to IC50 for Cryptococcus neoformans ATCC 90113; format: toxicity, cell-based, SK-OV-3; details: read-out: Selectivity Index
[5] = Selectivity index, ratio of cytotoxicity for human SK-MEL cells to IC50 for Cryptococcus neoformans ATCC 90113; format: toxicity, cell-based; details: read-out: Selectivity Index
LLC-PK1 = assay: Cytotoxicity against pig LLC-PK1 cells assessed as cell viability after 48 hrs by neutral red uptake assay; format: cell-based, Sus scrofa; details: llc-pk1, 48 h
Summary of the method: (§1)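 Neutral red uptake assay in human cancer lines SK-MEL, KB, BT-549 and SK-OV-3 and in noncancerous mammalian kidney cells VERO and LLC-PK1. The highest tested concentration was 10 μg/mL.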

Pichia kudriavzevii = assay: Antifungal activity against Candida krusei by CLSI method; format: functional, organism-based
[6] = Selectivity index, ratio of cytotoxicity for human KB cells to IC50 for Cryptococcus neoformans ATCC 90113; format: toxicity, cell-based; details: read-out: Selectivity Index
[7] = Selectivity index, ratio of cytotoxicity for African green monkey Vero cells to IC50 for Cryptococcus neoformans ATCC 90113; format: toxicity, cell-based; details: read-out: Selectivity Index
Vero = assay: Cytotoxicity against African green monkey Vero cells assessed as cell viability after 48 hrs by neutral red uptake assay; format: cell-based; details: chlorocebus sabaeus; summary of the method: as §1
BT-549 = assay: Cytotoxicity against human BT549 cells assessed as cell viability after 48 hrs by neutral red uptake assay; format: cell-based; details: bt-549, 48 h; summary of the method: as §1
KB = assay: Cytotoxicity against human KB cells assessed as cell viability after 48 hrs by neutral red uptake assay; format: cell-based; summary of the method: as §1
SK-MEL = assay: Cytotoxicity against human SK-MEL cells assessed as cell viability after 48 hrs by neutral red uptake assay; format: cell-based; summary of the method: as §1
Cryptococcus neoformans [8] = assay: Ratio of amphotericin B MFC to compound MFC for Cryptococcus neoformans ATCC 90113 after 70 to 74 hrs by CLSI method; format: functional
[9] = Retention time of the compound by reverse phase HPLC analysis; format: physicochemical
Summary of the method: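 Reverse-phase HPLC on a C-18 column (25 cm × 4.6 mm, 5 μM) at 1 mL/min over 40 min. The gradient ran 85−5% with A = 0.1% TFA in H2O and B = 0.1% TFA in CH3CN. Detection was at 220 nm.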

Nakaseomyces glabratus = assay: Antifungal activity against Candida glabrata by CLSI method; format: functional, organism-based
SK-OV-3 = assay: Cytotoxicity against human SKOV3 cells assessed as cell viability after 48 hrs by neutral red uptake assay; format: cell-based; details: sk-ov-3, 48 h; summary of the method: as §1
[10] = Selectivity index, ratio of cytotoxicity for pig LLC-PK1 cells to IC50 for Cryptococcus neoformans ATCC 90113; format: toxicity, cell-based; details: read-out: Selectivity Index
Cryptococcus neoformans [11] = assay: Antifungal activity against Cryptococcus neoformans ATCC 90113 after 70 to 74 hrs by CLSI method; format: functional, organism-based; details: for IC50 / MIC: Cryptococcus neoformans, ATCC 90113
Summary of the method: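 Growth inhibition of C. neoformans per the CLSI protocol. […] MIC is the lowest test concentration with no detectable growth. MFC is the lowest concentration killing 100% of the organism.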

[12] = Binding affinity to EYPC/cholesterol by transmission electron microscopy
Summary of the method: (§2)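 Small unilamellar vesicles were made by a literature method, either EYPC/EYPG or EYPC/cholesterol, and incubated with or without peptide. Samples were deposited on carbon-coated copper grids, negatively stained with 2% (w/v) phosphotungstic acid and imaged by TEM to judge vesicle integrity and morphology.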

[13] = Binding affinity to EYPC/EYPG assessed as disruption of SUVs integrity by transmission electron microscopy; summary of the method: as §2
Lipid bilayer = assay: Binding affinity to small unilamellar vesicles assessed as destruction of membrane by transmission electron microscopy; summary of the method: as §2

Compound `CC(C)(C)OC(=O)N[C@@H](CCCNC(=N)N)C(=O)N[C@@H](Cc1c[nH]c(-c2ccc(-c3ccccc3)cc2)n1)C(=O)N[C@@H](CCCNC(=N)N)C(=O)NCc1ccccc1` has an MBC100 (Staphylococcus aureus [1]) of 20 µg/mL (≈ 24.7 µM), an MIC (Staphylococcus aureus [1]; Staphylococcus aureus, ATCC 33591) of 20 µg/mL (≈ 24.7 µM) and an IC50 (Staphylococcus aureus [1]; Staphylococcus aureus, ATCC 33591, read-out: IC50) of 10.8 µg/mL (≈ 13.3 µM). For the same compound, the IC50 (Staphylococcus aureus [2]) was 6.88 µg/mL (≈ 8.5 µM), the MBC100 (Staphylococcus aureus [2]) was “inactive” and the MIC (Staphylococcus aureus [2]) was 20 µg/mL (≈ 24.7 µM). The Activity (Aspergillus fumigatus) was “inactive”, the selectivity ratio [3] was over 50 and the Activity (Candida albicans) was “inactive”. The Activity (Escherichia coli) was “inactive”, the selectivity ratio [4] was over 50 and the selectivity ratio [5] was over 50. For the same compound, the Activity (LLC-PK1) was over 10 µg/mL, the Activity (Pichia kudriavzevii) was “inactive” and the selectivity ratio [6] was over 50. It also gave a selectivity ratio [7] of over 50, an Activity (Vero) of over 10 µg/mL and an Activity (BT-549) of over 10 µg/mL. The Activity (KB) was over 10 µg/mL, the Activity (SK-MEL) was over 10 µg/mL and the Ratio (Cryptococcus neoformans [8]) was 4. For the same compound, the Retention_time [9] was 24.04 min, the Activity (Nakaseomyces glabratus) was “inactive” and the Activity (SK-OV-3) was over 10 µg/mL. The selectivity ratio [10] was over 50, the MFC100 (Cryptococcus neoformans [11]) was 0.31 µg/mL (≈ 0.383 µM) and the IC50 (Cryptococcus neoformans [11]) was 0.2 µg/mL (≈ 0.247 µM). It also gave an MIC (Cryptococcus neoformans [11]) of 0.31 µg/mL (≈ 0.383 µM).
With `CC(C)(C)c1ccc(-c2nc(C[C@H](NC(=O)[C@@H](N)CCCNC(=N)N)C(=O)N[C@@H](CCCNC(=N)N)C(=O)NCc3ccccc3)c[nH]2)cc1` the Activity (Aspergillus fumigatus) was “inactive”, the selectivity ratio [3] was over 143 and the Activity (Candida albicans) was “inactive”. The Activity (Escherichia coli) was “inactive”, the selectivity ratio [4] was over 143 and the selectivity ratio [5] was over 143. The Activity (LLC-PK1) was over 10 µg/mL, the Activity (Pichia kudriavzevii) was “inactive” and the selectivity ratio [6] was over 143. The Activity [12] was “inactive”, the selectivity ratio [7] was over 143 and the Activity (Vero) was over 10 µg/mL. The Activity (BT-549) was over 10 µg/mL, the Activity [13] was “Active” and the Activity (KB) was over 10 µg/mL. The Activity (SK-MEL) was over 10 µg/mL, the Ratio (Cryptococcus neoformans [8]) was 8 and the Activity (Nakaseomyces glabratus) was “inactive”. The Activity (Lipid bilayer) was “Active”, the Activity (SK-OV-3) was over 10 µg/mL and the selectivity ratio [10] was over 143. It also gave an MFC100 (Cryptococcus neoformans [11]) of 0.16 µg/mL (≈ 0.232 µM), an IC50 (Cryptococcus neoformans [11]) of 0.07 µg/mL (≈ 0.102 µM) and an MIC (Cryptococcus neoformans [11]) of 0.16 µg/mL (≈ 0.232 µM).
